pIC50: −log10 of the molar value.
Assays:
MRC5 = assay: Concentration required to reduce MRC-5 cell growth by 50%; format: functional; conditions: Homo sapiens
Procedure, shortened: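 MRC-5 fibroblasts seeded at 5 × 10³ cells/well, left to proliferate 24 h, then exposed to different concentrations of test compound (duplicate). After 3 days at 37 °C in 5% CO₂, cell number counted with a Coulter counter.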

Human betaherpesvirus 5 = assay: Concentration required to reduce viral plaque formation by Human Cytomegalovirus (HCMV) (strain AD-169) in MRC-5 cells; format: functional, organism-based; conditions: Human betaherpesvirus 5, MRC5

| SMILES | CC50 (MRC5) | pIC50 (Human betaherpesvirus 5) |
| --- | --- | --- |
| Cc1ccc(C(=O)CN2c3ccccc3C(=O)N(Cc3ccccc3)S2(=O)=O)cc1 | > 59 µM | 5.55 |
| COc1ccc(CN2C(=O)c3ccccc3N(Cc3ccc(OC)cc3)S2(=O)=O)cc1 | > 57 µM | 4.24 |
| O=C1c2ccccc2N(Cc2cccnc2)S(=O)(=O)N1Cc1ccccc1 | 66 µM | 4.88 |
| Cc1ccc(CN2c3ccccc3C(=O)N(Cc3ccccc3)S2(=O)=O)cc1 | > 63 µM | 5.60 |
| COc1ccc(C(=O)CN2c3ccccc3C(=O)N(Cc3ccccc3)S2(=O)=O)cc1 | > 57 µM | 5.49 |
| COc1ccc(CN2c3ccccc3C(OCc3ccccc3)=NS2(=O)=O)cc1 | > 61 µM | 4.21 |
| O=C1c2ccccc2N(Cc2ccccc2Cl)S(=O)(=O)N1Cc1ccccc1 | > 60 µM | 5.32 |
| COc1ccc(CN2c3ccccc3C(=O)N(Cc3ccccc3)S2(=O)=O)cc1 | > 61 µM | 5.15 |
| O=C(CN1c2ccccc2C(=O)N(Cc2ccccc2)S1(=O)=O)c1ccccc1 | > 61 µM | 4.61 |
| O=C1c2ccccc2N(Cc2ccc(Cl)c(Cl)c2)S(=O)(=O)N1Cc1ccc(Cl)c(Cl)c1 | > 48 µM | 4.82 |
| O=C1c2ccccc2N(Cc2ccccc2)S(=O)(=O)N1Cc1ccccc1Cl | > 60 µM | 4.92 |
| Nc1nc2c(ncn2COC(CO)CO)c(=O)[nH]1 [GANCICLOVIR] | > 98 µM | 5.23 |
| O=[N+]([O-])c1ccc(COC2=NS(=O)(=O)N(Cc3ccc([N+](=O)[O-])cc3)c3ccccc32)cc1 | > 53 µM | 4.28 |
| COc1ccc(CCN2c3ccccc3C(=O)N(Cc3ccccc3)S2(=O)=O)cc1 | > 59 µM | 5.40 |
| O=C1c2ccccc2N(Cc2ccccc2Cl)S(=O)(=O)N1Cc1ccccc1Cl | > 56 µM | 4.48 |
| C#CCCN1c2ccccc2C(=O)N(Cc2ccccc2)S1(=O)=O | 77 µM | 4.12 |
| O=S1(=O)N=C(OCc2ccc(-c3ccccc3)cc2)c2ccccc2N1Cc1ccc(-c2ccccc2)cc1 | > 47 µM | 4.33 |
| O=C1c2ccccc2N(Cc2ccc([N+](=O)[O-])cc2)S(=O)(=O)N1Cc1ccccc1 | > 59 µM | 5.10 |
| O=C1c2ccccc2N(Cc2ccc(C(F)(F)F)cc2)S(=O)(=O)N1Cc1ccccc1 | > 56 µM | 5.48 |
| O=C1c2ccccc2N(Cc2ccc(Cl)cc2)S(=O)(=O)N1Cc1ccccc1 | > 60 µM | 5.44 |
| O=C1c2ccccc2N(Cc2ccc(-c3ccccc3)cc2)S(=O)(=O)N1Cc1ccc(-c2ccccc2)cc1 | > 47 µM | 4.33 |

| SMILES | CC50 (MRC5) | pIC50 (Human betaherpesvirus 5) |
| --- | --- | --- |
| O=S1(=O)N=C(OCc2ccc(Cl)c(Cl)c2)c2ccccc2N1Cc1ccc(Cl)c(Cl)c1 | > 48 µM | 4.32 |
| O=C1c2ccccc2N(Cc2ccc(Cl)c(Cl)c2)S(=O)(=O)N1Cc1ccccc1 | > 56 µM | 5.40 |
| O=C1c2ccccc2N(Cc2ccc(Cl)cc2)S(=O)(=O)N1Cc1ccc(Cl)cc1 | > 56 µM | 5.48 |
| O=S1(=O)N=C(OCc2ccc(C(F)(F)F)cc2)c2ccccc2N1Cc1ccc(C(F)(F)F)cc1 | > 48 µM | 4.64 |
| O=C1c2ccccc2N(CCc2ccccc2)S(=O)(=O)N1Cc1ccccc1 | > 64 µM | 5.12 |
| O=C1c2ccccc2N(Cc2ccccc2)S(=O)(=O)N1Cc1ccccc1 | > 66 µM | 5.28 |
| CC(C)CN1c2ccccc2C(=O)N(Cc2ccccc2)S1(=O)=O | 72 µM | 4.84 |
| O=C1c2ccccc2N(CC2CCCCC2)S(=O)(=O)N1Cc1ccccc1 | > 65 µM | 4.81 |
| Cc1ccc(CN2c3ccccc3C(OCc3ccccc3)=NS2(=O)=O)cc1 | > 63 µM | 5.00 |
| N#Cc1ccc(CN2c3ccccc3C(=O)N(Cc3ccccc3)S2(=O)=O)cc1 | > 62 µM | 5.10 |
| O=C1c2ccccc2N(Cc2cccc3ccccc23)S(=O)(=O)N1Cc1ccccc1 | > 58 µM | 4.94 |
| O=S1(=O)N=C(OCc2ccccc2)c2ccccc2N1Cc1ccc(Cl)c(Cl)c1 | > 56 µM | 4.59 |
| N#Cc1ccc(CN2c3ccccc3C(OCc3ccccc3)=NS2(=O)=O)cc1 | > 62 µM | 4.54 |
| O=S1(=O)N=C(OCc2ccccc2)c2ccccc2N1Cc1ccccc1 | > 66 µM | 5.10 |
| O=C1c2ccccc2N(Cc2ccccc2-c2ccccc2)S(=O)(=O)N1Cc1ccccc1 | > 55 µM | 4.36 |
| O=C1c2ccccc2N(Cc2ccc([N+](=O)[O-])cc2)S(=O)(=O)N1Cc1ccc([N+](=O)[O-])cc1 | > 53 µM | 4.28 |
| O=C1c2ccccc2N(Cc2ccc(C(F)(F)F)cc2)S(=O)(=O)N1Cc1ccc(C(F)(F)F)cc1 | > 48 µM | 4.82 |
| O=C1c2ccccc2N(Cc2cccc(Cl)c2)S(=O)(=O)N1Cc1ccccc1 | > 60 µM | 5.44 |
| O=C1c2ccccc2N(CCCc2ccccc2)S(=O)(=O)N1Cc1ccccc1 | > 57 µM | 4.74 |
| O=C1c2ccccc2N(Cc2ccccc2)S(=O)(=O)N1Cc1ccc(Cl)cc1 | > 60 µM | 5.22 |

Reference: ChEMBL document CHEMBL1133624, “Benzothiadiazine dioxide dibenzyl derivatives as potent human cytomegalovirus inhibitors: synthesis and comparative molecular field analysis” (J Med Chem, 2000)
